Results taken from ChEMBL document CHEMBL5705905, “Pharmacological targeting of kinases MST1 and MST2 augments tissue repair and regeneration” (Sci Transl Med, 2016).

Legend:
[1] = molecular target: Activin receptor type-2B (Homo sapiens) (UniProt Q13705); assay: Inhibition of ACVR2B (unknown origin) assessed as remaining activity at 1 uM by Kinome scan method relative to control
In short: (§1)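 Active-site-dependent competition-binding (KINOMEscan) panel of 468 kinases, test compound at 1 μM (from a 10 mM DMSO stock). Read-out is ctrl% = (test signal − positive control signal)/(negative control signal − positive control signal) × 100. DMSO is the negative control (100%) and a control compound is the positive control (0%). Lower ctrl% means tighter binding.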

[2] = molecular target: Aurora kinase C (Homo sapiens) (UniProt Q9UQB9); assay: Inhibition of AURKC (unknown origin) assessed as remaining activity at 1 uM by Kinome scan method relative to control
In short: (§2)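 KINOMEscan active-site-dependent competition-binding panel of 468 kinases, compound at 1 μM from a DMSO stock. Result reported as ctrl% = (test signal − positive control signal)/(negative control signal − positive control signal) × 100. The negative control is DMSO (100%) and the positive control is a control compound (0%). Lower ctrl% means tighter binding.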

[3] = molecular target: BMP-2-inducible protein kinase (Homo sapiens) (UniProt Q9NSY1); assay: Inhibition of BIKE (unknown origin) assessed as remaining activity at 1 uM by Kinome scan method relative to control; in short: as §2
[4] = molecular target: Cyclin-dependent kinase 2 (Homo sapiens) (UniProt P24941); assay: Inhibition of CDK2 (unknown origin) assessed as remaining activity at 1 uM by Kinome scan method relative to control
In short: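 Active-site-dependent competition-binding profiling (KINOMEscan) at 1 μM against a 468-kinase panel; compound supplied from a 10 mM DMSO stock. Read-out is ctrl% = (test signal − positive control signal)/(negative control signal − positive control signal) × 100. DMSO is the negative control (100%) and a control compound the positive control (0%). Lower ctrl% means tighter binding.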

[5] = molecular target: Serine/threonine-protein kinase DCLK2 (Homo sapiens) (UniProt Q8N568); assay: Inhibition of DCAMKL2 (unknown origin) assessed as remaining activity at 1 uM by Kinome scan method relative to control
[6] = molecular target: Serine/threonine-protein kinase MRCK gamma (Homo sapiens) (UniProt Q6DT37); assay: Inhibition of DMPK2 (unknown origin) assessed as remaining activity at 1 uM by Kinome scan method relative to control
[7] = system: Receptor-type tyrosine-protein kinase FLT3 (Homo sapiens), P36888 [UNDEFINED MUTATION]; assay: Inhibition of FLT3 ITD mutant (unknown origin) assessed as remaining activity at 1 uM by Kinome scan method relative to control
[8] = molecular target: G protein-coupled receptor kinase 4 (Homo sapiens) (UniProt P32298); assay: Inhibition of GRK4 (unknown origin) assessed as remaining activity at 1 uM by Kinome scan method relative to control
[9] = molecular target: Interleukin-1 receptor-associated kinase 4 (Homo sapiens) (UniProt Q9NWZ3); assay: Inhibition of IRAK4 (unknown origin) assessed as remaining activity at 1 uM by Kinome scan method relative to control
[10] = system: Mast/stem cell growth factor receptor Kit (Homo sapiens), P10721 [D816H]; assay: Inhibition of KIT D816H mutant (unknown origin) assessed as remaining activity at 1 uM by Kinome scan method relative to control
[11] = molecular target: Dual specificity mitogen-activated protein kinase kinase 1 (Homo sapiens) (UniProt Q02750); assay: Inhibition of MEK1 (unknown origin) assessed as remaining activity at 1 uM by Kinome scan method relative to control
[12] = molecular target: Myosin light chain kinase family member 4 (Homo sapiens) (UniProt Q86YV6); assay: Inhibition of MYLK4 (unknown origin) assessed as remaining activity at 1 uM by Kinome scan method relative to control
In short: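 KINOMEscan active-site competition binding assay at 1 μM against 468 kinases. Ctrl% = (test − positive control)/(negative control DMSO − positive control) × 100; lower values mean tighter binding.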

[13] = system: Phosphatidylinositol 4,5-bisphosphate 3-kinase catalytic subunit alpha isoform (Homo sapiens), P42336 [E542K]; assay: Inhibition of PIK3CA E542K mutant (unknown origin) assessed as remaining activity at 1 uM by Kinome scan method relative to control
[14] = system: Phosphatidylinositol 4,5-bisphosphate 3-kinase catalytic subunit alpha isoform (Homo sapiens), P42336 [M1043I]; assay: Inhibition of PIK3CA M1043I mutant (unknown origin) assessed as remaining activity at 1 uM by Kinome scan method relative to control
[15] = molecular target: cAMP-dependent protein kinase catalytic subunit beta (Homo sapiens) (UniProt P22694); assay: Inhibition of PKAC-beta (unknown origin) assessed as remaining activity at 1 uM by Kinome scan method relative to control
[16] = molecular target: Serine/threonine-protein kinase PLK2 (Homo sapiens) (UniProt Q9NYY3); assay: Inhibition of PLK2 (unknown origin) assessed as remaining activity at 1 uM by Kinome scan method relative to control
[17] = molecular target: Ribosomal protein S6 kinase alpha-1 (Homo sapiens) (UniProt Q15418); assay: Inhibition of C-terminal kinase domain RSK1 (unknown origin) assessed as remaining activity at 1 uM by Kinome scan method relative to control; in short: as §1
[18] = molecular target: Dual specificity testis-specific protein kinase 1 (Homo sapiens) (UniProt Q15569); assay: Inhibition of TESK1 (unknown origin) assessed as remaining activity at 1 uM by Kinome scan method relative to control
HepG2 = assay: Induction of apoptosis in human HepG2 cells assessed as early apoptosis cells at 3 uM by annexinV staining (Rvb =4.16 %); format: functional
[19] = molecular target: T1, Serine/threonine-protein kinase 3 (Homo sapiens, UniProt Q13188); assay: Inhibition of recombinant His-tagged full-length MST2 (unknown origin) expressing in Escherichia coli assessed as GST-tagged MOB1a phosphorylation level incubated for 30 mins by immunoblot analysis
T1 sequence (Q13188 whole entry): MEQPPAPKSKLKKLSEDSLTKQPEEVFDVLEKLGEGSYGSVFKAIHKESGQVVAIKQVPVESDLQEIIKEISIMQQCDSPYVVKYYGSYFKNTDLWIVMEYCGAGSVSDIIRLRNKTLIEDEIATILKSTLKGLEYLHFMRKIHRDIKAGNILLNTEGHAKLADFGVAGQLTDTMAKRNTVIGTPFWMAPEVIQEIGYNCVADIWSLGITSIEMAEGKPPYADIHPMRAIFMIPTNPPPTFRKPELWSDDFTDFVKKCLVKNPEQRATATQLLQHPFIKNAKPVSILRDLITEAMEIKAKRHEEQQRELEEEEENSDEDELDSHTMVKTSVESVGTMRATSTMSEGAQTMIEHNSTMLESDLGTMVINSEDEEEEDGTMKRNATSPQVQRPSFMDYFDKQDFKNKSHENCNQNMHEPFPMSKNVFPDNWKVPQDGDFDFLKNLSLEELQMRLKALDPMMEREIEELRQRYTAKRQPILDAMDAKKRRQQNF

[20] = molecular target: Serine/threonine-protein kinase 3 (Homo sapiens, UniProt Q13188, D109A/Y101F)

Activin receptor type-2B (Homo sapiens), sequence (Q13705 whole entry): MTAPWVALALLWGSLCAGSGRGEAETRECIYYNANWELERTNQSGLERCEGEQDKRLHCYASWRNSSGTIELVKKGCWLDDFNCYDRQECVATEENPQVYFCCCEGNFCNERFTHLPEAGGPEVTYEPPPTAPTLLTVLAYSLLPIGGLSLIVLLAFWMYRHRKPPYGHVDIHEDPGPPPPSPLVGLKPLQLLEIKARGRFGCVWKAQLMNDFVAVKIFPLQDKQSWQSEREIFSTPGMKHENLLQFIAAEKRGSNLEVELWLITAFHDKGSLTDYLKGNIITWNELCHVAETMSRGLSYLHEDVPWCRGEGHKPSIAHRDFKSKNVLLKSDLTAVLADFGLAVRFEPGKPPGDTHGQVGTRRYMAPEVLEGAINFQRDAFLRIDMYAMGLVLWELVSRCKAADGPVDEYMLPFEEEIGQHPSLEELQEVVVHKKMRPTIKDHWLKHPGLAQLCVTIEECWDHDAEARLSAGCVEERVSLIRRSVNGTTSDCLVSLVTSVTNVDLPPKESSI
Serine/threonine-protein kinase PLK2 (Homo sapiens), sequence (Q9NYY3 whole entry, looked up, the tested form may be a part): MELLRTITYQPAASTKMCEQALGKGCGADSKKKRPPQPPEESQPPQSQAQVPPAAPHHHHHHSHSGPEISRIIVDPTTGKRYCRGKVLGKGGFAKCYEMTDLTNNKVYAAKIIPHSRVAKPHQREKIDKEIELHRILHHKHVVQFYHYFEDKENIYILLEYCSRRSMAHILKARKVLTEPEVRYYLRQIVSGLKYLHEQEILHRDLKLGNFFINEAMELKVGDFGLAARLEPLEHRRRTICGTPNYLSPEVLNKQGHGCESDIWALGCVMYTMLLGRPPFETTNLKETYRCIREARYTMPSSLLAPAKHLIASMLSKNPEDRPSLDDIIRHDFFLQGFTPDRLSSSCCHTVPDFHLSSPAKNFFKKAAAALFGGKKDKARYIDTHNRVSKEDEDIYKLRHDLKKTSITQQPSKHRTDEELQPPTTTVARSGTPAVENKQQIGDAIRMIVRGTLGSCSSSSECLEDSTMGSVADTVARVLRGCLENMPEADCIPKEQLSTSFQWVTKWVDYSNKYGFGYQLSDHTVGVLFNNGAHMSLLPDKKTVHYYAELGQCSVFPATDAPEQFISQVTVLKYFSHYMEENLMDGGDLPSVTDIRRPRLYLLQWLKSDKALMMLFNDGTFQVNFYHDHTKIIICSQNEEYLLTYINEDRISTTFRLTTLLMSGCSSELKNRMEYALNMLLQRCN
G protein-coupled receptor kinase 4 (Homo sapiens), sequence (P32298 whole entry, looked up): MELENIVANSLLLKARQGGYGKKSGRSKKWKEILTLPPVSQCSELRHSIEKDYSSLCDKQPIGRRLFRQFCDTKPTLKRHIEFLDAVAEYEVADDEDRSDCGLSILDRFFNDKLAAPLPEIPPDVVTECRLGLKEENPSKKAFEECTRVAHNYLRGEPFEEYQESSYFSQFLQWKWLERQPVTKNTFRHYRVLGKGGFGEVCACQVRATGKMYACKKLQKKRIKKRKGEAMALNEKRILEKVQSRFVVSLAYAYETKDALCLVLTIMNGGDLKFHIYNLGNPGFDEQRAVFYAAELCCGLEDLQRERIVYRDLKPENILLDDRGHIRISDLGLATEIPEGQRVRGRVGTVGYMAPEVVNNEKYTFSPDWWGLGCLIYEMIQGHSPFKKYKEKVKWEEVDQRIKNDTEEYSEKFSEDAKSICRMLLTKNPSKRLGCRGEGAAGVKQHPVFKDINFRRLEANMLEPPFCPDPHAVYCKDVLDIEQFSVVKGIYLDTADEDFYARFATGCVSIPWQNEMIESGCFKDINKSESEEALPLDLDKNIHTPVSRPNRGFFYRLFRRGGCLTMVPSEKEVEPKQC
Receptor-type tyrosine-protein kinase FLT3 (Homo sapiens), P36888 [UNDEFINED MUTATION], sequence (P36888 whole entry, looked up, change not shown): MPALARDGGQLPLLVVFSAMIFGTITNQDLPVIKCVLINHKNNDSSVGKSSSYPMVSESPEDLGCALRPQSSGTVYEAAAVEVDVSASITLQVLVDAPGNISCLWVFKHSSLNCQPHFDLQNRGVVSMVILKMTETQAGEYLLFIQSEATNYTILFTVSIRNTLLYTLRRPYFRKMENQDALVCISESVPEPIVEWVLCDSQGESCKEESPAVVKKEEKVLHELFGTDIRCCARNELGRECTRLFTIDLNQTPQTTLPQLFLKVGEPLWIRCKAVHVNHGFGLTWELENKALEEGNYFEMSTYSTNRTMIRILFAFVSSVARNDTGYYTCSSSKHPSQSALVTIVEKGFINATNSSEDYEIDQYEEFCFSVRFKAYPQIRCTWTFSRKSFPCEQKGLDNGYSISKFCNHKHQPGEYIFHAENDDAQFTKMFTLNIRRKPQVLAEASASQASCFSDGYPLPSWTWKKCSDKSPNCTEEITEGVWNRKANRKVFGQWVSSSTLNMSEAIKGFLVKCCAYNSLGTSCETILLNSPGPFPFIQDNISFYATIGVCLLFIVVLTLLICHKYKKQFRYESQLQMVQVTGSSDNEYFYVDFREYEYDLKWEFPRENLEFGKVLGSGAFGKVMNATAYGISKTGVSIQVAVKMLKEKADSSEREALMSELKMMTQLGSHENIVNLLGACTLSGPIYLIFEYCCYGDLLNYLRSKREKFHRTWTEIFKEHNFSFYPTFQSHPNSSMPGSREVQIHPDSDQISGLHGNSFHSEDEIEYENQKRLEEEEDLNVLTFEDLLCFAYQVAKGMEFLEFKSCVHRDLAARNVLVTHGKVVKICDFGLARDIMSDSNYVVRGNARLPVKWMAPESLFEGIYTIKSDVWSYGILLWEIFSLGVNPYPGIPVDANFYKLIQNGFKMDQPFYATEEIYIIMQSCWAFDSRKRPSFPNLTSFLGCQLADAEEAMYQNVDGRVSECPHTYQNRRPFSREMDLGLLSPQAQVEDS
Dual specificity testis-specific protein kinase 1 (Homo sapiens), sequence (Q15569 whole entry, looked up): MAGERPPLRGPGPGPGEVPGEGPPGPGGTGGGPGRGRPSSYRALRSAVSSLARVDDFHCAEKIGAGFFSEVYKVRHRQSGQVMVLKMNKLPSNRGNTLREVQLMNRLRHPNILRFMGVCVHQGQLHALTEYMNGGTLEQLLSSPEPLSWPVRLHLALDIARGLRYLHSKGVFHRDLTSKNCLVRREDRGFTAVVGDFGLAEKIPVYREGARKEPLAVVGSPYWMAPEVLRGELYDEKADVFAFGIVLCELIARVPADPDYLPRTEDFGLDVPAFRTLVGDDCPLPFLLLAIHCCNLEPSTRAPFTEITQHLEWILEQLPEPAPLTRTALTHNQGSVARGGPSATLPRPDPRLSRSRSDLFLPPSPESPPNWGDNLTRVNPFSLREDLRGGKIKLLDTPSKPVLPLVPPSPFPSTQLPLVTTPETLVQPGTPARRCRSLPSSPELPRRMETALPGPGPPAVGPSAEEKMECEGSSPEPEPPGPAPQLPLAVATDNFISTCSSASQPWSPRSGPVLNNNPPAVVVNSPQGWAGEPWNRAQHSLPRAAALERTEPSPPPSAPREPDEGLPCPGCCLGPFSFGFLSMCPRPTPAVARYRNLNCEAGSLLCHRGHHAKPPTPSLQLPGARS
Phosphatidylinositol 4,5-bisphosphate 3-kinase catalytic subunit alpha isoform (Homo sapiens), P42336 [M1043I], sequence (P42336 whole entry M1043I, canonical isoform): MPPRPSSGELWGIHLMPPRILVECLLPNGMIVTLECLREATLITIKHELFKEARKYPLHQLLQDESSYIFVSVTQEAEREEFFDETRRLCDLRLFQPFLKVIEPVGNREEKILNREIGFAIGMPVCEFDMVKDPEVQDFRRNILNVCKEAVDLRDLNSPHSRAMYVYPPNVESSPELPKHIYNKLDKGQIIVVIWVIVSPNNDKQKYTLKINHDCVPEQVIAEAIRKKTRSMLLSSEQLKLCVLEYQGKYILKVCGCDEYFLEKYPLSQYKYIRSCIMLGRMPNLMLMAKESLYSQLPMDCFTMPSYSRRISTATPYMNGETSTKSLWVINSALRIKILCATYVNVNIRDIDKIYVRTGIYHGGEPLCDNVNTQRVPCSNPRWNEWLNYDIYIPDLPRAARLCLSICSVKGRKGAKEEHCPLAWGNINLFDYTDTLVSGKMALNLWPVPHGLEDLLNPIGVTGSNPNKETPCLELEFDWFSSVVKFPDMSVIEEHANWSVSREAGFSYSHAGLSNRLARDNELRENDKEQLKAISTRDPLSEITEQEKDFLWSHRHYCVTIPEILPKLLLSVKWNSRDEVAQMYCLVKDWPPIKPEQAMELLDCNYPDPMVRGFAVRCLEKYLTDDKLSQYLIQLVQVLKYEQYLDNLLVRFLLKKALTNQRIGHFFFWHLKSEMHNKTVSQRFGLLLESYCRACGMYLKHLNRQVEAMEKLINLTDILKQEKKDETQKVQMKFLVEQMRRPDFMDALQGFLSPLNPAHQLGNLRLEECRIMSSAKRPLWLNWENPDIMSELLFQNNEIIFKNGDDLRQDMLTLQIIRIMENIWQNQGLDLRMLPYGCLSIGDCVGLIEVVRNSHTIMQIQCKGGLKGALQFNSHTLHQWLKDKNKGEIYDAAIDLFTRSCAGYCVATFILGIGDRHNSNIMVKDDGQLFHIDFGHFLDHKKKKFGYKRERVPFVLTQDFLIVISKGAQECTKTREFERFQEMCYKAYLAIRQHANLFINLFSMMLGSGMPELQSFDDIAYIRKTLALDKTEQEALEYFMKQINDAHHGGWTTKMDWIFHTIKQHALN
Myosin light chain kinase family member 4 (Homo sapiens), sequence (Q86YV6 whole entry): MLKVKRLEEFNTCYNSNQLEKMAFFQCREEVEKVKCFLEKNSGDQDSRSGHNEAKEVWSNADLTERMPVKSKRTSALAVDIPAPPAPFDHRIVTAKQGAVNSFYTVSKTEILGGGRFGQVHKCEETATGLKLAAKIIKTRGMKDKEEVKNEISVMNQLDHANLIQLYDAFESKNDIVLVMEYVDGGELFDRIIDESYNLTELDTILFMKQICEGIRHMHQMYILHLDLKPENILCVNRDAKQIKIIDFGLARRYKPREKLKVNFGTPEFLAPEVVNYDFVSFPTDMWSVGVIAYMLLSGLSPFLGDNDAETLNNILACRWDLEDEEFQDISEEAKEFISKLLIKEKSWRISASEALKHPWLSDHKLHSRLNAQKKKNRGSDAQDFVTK

Question: `CN1C(=O)c2sccc2N(C)c2nc(Nc3ccc(S(N)(=O)=O)cc3)ncc21` was tested. Which Activity [1] did it give?
Answer: The Activity was 100%.

Question: What about the Activity [2] of the same compound?
Answer: The Activity was 95%.

Question: What about the Activity [3] of the same compound?
Answer: Its Activity is 95%.

Question: And the Activity [4]?
Answer: The Activity was 90%.

Question: What about the Activity [5] of the same compound?
Answer: The Activity was 84%.

Question: And the Activity [6]?
Answer: The Activity was 100%.

Question: And the Activity [7]?
Answer: The Activity was 91%.

Question: What about the Activity [8] of the same compound?
Answer: The Activity was 99%.

Question: What about the Activity [9] of the same compound?
Answer: Its Activity is 100%.

Question: And the Activity [10]?
Answer: The Activity was 85%.

Question: And the Activity [11]?
Answer: Its Activity is 91%.

Question: What about the Activity [12] of the same compound?
Answer: The Activity was 89%.

Question: What about the Activity [13] of the same compound?
Answer: Its Activity is 48%.

Question: And the Activity [14]?
Answer: Its Activity is 77%.

Question: What about the Activity [15] of the same compound?
Answer: Its Activity is 80%.

Question: What about the Activity [16] of the same compound?
Answer: The Activity was 42%.

Question: And the Activity [17]?
Answer: The Activity was 100%.

Question: What about the Activity [18] of the same compound?
Answer: Its Activity is 80%.

Question: And the Activity (HepG2)?
Answer: Its Activity is 4.04%.

Question: What about the IC50 [19] of the same compound?
Answer: Its IC50 is 38.2 nM.

Question: And the IC50 [20]?
Answer: Its IC50 is 1680 nM.
